One may read the bioavailability as the share of a dose that reaches the circulation, judged against a reference dose that is usually intravenous. A low value points to poor availability. By IC50 is commonly meant the concentration that gives 50% inhibition. As a reminder, the clearance is the rate of elimination divided by the concentration. Read a low clearance as inefficient removal. Broadly, the half-life is how long it takes for the measured level to halve. Read a high half-life as slow loss. What is called Ki is the equilibrium dissociation constant of an inhibitor or competing ligand from its target. In general, ED50 refers to the dose at which the effect has come halfway, by size or by number of responders. Read a high ED50 as a need for a large dose.

The source of these data is ChEMBL document CHEMBL1155909, “Discovery and stereoselective synthesis of the novel isochroman neurokinin-1 receptor antagonist 'CJ-17,493'” (Bioorg Med Chem, 2008).

Series [1] can be described thus: Oral bioavailability in dog at 5 mg/kg. Conditions: in vivo. It counts as ADME, organism-based, Canis lupus familiaris. The essentials: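 Dogs were dosed orally at 5 mg/kg as a water solution. Oral bioavailability was determined.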
The nature of series [2]: Oral bioavailability in rat at 1 to 30 mg/kg. It counts as ADME, organism-based. Conditions: in vivo. The essentials:
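Rats received 1–30 mg/kg orally as the hydrochloride salt dissolved in water. Oral bioavailability was determined against iv data.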

Series [3] in a line: Displacement of [3H]desmethoxyverapamil from L-type calcium channel. A general note: Loss of bound radioactivity is the signal in a displacement assay; it reports binding, not function.
Series [4] addresses Sodium channel protein type 2 subunit alpha (Rattus norvegicus, UniProt P04775). In words: Displacement of [3H]batrachotoxinin from rat sodium channel type 2A subunit expressed in CHO-CNa2A cells […]. Format: cell-based.
The test system of another series is Mustela putorius furo. In words: Antiemetic activity against cisplatin-induced emesis in sc dosed ferrets. Format: functional, organism-based. Conditions: Mustela putorius, sc; read-out: ED90. In short, it runs like this: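 Ferrets were given the test compound sc 30 min before cisplatin (10 mg/kg, ip). Retching and vomiting/gagging episodes were counted against vehicle control. Groups were n = 4–5, data are mean ± SEM, and Student's t-test was used. Results are given as ED90 (mg/kg, sc) or as % inhibition at the stated dose.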

Series [5] in a line: Clearance in rat at 0.3 mg/kg, iv. It counts as ADME, organism-based. More on the design: dose 0.3 mg/kg, route intravenous. Conditions: in vivo. In short, it runs like this: (§1)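 Rats received 0.3 mg/kg iv. Plasma clearance, steady-state volume of distribution and half-life were derived from plasma levels.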
Series [6] in a line: Volume of distribution at steady state in rat at 0.3 mg/kg, iv. It counts as ADME, organism-based. More on the design: dose 0.3 mg/kg, route intravenous. Conditions: in vivo, read-out: Vdss. The essentials:
as §1

Series [7] is described as follows: Half life in rat at 0.3 mg/kg, iv. Format: ADME, organism-based. Also noted: dose 0.3 mg/kg, route intravenous. Conditions: in vivo. The essentials:
as §1

Series [8] can be described thus: Clearance in dog at 1 mg/kg, iv. Format: ADME, organism-based, Canis lupus familiaris. Also noted: dose 1 mg/kg, route intravenous. Conditions: in vivo. The essentials: (§2)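 Dogs received 1 mg/kg iv. Plasma clearance, steady-state volume of distribution and half-life were derived.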
A short description of series [9]: Volume of distribution at steady state in dog at 1 mg/kg, iv. Format: ADME, organism-based, Canis lupus familiaris. More on the design: dose 1 mg/kg, route intravenous. Conditions: in vivo, read-out: Vdss. In short, it runs like this:
as §2

The nature of series [10]: Half life in dog at 1 mg/kg, iv. It counts as ADME, organism-based, Canis lupus familiaris. More on the design: dose 1 mg/kg, route intravenous. Conditions: in vivo. In short, it runs like this: as §2
In a further series the target is Substance-P receptor (Homo sapiens, UniProt P25103). As to the kind of experiment: Displacement of [3H]SP from NK1 receptor in human IM9 cells.
A further series deals with Gerbillinae. In words: Inhibition of [Sar9, Met(O2)11]SP-induced foot tapping in sc dosed gerbil.

Each structure is given as a SMILES string.

Chain of Substance-P receptor (P25103 whole entry): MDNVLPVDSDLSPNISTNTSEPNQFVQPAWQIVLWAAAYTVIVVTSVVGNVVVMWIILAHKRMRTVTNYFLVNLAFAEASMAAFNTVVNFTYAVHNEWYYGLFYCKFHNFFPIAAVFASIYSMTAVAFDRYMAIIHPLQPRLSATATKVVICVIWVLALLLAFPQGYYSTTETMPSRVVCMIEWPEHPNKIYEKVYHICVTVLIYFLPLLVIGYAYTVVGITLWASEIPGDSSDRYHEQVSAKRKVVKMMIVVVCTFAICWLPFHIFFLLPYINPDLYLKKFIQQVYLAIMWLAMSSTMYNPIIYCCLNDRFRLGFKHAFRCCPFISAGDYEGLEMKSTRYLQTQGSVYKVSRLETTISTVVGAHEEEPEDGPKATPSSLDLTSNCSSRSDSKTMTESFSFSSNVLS
Chain of Sodium channel protein type 2 subunit alpha (P04775 whole entry): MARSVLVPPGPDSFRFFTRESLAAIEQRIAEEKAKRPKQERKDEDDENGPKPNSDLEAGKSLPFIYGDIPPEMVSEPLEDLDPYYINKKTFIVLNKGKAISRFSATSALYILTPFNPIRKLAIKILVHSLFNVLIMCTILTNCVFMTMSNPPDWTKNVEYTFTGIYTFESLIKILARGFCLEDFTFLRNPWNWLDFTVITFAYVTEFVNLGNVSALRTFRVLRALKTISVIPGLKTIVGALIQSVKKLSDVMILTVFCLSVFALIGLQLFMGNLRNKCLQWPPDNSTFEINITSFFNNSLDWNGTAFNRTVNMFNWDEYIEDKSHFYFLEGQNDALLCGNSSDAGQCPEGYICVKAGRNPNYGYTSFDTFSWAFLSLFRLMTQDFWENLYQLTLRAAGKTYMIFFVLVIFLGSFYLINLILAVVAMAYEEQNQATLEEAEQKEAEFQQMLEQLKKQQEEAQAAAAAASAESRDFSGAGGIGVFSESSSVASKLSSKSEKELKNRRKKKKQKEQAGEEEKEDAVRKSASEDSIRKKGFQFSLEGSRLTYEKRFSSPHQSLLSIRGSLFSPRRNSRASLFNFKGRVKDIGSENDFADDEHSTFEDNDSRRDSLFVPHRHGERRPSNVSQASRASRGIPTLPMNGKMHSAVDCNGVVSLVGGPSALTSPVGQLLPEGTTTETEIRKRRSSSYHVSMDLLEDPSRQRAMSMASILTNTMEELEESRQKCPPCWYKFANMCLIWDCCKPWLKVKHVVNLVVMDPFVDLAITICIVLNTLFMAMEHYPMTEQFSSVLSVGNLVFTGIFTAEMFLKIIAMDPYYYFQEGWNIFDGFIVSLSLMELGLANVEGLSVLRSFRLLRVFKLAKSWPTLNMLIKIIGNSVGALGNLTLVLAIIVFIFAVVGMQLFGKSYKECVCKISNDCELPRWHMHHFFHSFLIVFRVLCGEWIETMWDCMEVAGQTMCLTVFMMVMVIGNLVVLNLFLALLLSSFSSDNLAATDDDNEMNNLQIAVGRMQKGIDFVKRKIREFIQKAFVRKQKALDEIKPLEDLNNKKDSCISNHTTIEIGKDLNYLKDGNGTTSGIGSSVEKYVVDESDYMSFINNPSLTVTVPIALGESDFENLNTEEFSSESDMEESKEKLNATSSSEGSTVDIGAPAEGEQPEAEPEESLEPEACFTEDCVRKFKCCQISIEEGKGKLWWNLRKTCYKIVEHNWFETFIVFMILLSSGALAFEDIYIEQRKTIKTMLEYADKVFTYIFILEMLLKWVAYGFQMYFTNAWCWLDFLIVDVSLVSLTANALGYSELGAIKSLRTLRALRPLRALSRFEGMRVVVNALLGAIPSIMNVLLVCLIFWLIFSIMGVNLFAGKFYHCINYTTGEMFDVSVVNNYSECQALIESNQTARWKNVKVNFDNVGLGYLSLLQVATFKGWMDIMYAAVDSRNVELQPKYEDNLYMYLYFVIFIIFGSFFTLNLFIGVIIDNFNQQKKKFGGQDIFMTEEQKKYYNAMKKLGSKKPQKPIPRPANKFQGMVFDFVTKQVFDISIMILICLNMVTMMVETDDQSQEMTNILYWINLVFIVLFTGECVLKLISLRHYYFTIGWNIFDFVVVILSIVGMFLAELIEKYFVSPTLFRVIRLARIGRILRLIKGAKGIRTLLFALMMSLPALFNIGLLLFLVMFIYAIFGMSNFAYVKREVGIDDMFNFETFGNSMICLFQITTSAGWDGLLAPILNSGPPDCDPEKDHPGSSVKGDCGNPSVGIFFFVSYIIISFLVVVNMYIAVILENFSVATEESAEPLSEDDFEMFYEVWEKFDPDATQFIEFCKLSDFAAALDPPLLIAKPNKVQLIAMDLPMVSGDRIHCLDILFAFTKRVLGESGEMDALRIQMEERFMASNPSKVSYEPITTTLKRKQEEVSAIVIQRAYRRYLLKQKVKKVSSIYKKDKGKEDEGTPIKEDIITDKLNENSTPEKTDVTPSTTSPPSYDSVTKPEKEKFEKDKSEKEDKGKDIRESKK

Take `COc1cc2c(cc1CN[C@H]1CCCN[C@H]1c1ccccc1)[C@](C)(C(F)(F)F)OCC2.O`: the bioavailability in [1] came to 9.8%.
Regarding `COc1cc2c(cc1CN[C@H]1CCCN[C@H]1c1ccccc1)[C@](C)(C(F)(F)F)OCC2.Cl.Cl`, the bioavailability in series [2] was less than 1%.
Regarding `COc1cc2c(cc1CN[C@H]1CCCN[C@H]1c1ccccc1)[C@](C)(C(F)(F)F)OCC2`, the half-inhibitory concentration (IC50) in series [3] is 164 nM; in series [4] it was 48 nM; on Substance-P receptor, less than 0.1 nM. Besides, the ED90 with Mustela putorius furo was determined as 0.07 mg/kg. The clearance was 11 mL/min/kg in series [5] and 31.7 mL/min/kg in series [8]. Further, the Vd is 7 L/kg in [6] and 11 L/kg in series [9]. Moreover, the half-life in series [7] was 8.8 h; in [10], 3.8 h. Further, the affinity at Substance-P receptor, expressed as Ki, was 0.2 nM. Also, in the series with Gerbillinae, it took a dose of 0.043 mg/kg to reach the 50% effect level (ED50).
